Compound activity from PubChem.
In the library only some 5.2% were active in any assay of this set; here they are far more common.
HCV core dimer = inhibitors of HCV core protein dimerization, primary screen, biochemical, TR-FRET, high-throughput. inhibition, % at 5 µM. TR-FRET GST/Flag-core106 dimerization, 1536-well. hit rate 0.33% among 300,000;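 active = inhibition above the mean of all tested compounds plus 3 SD, set per screening campaign, cut at about 45% in these data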
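Assay system: Tagged HCV core106 pair (GST and Flag) | Buffer or medium: KF-containing HEPES buffer, pH 7.45, DTT, CHAPS, BSA | Also added: Eu donor and XL665 acceptor anti-tag antibodies | Dosing: One concentration, 5 µM, in 0.5% DMSO | Timing: 4 h at 22.5 °C | Technique: TR-FRET 671 and 617 nm emission | Repeats: Singlicate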
M18AAP inhibitor = PfM18AAP inhibitors, malaria aminopeptidase, primary screen, biochemical, QFRET, recombinant enzyme. H-Glu-NHMec fluorogenic cleavage. AID 1822, 2009. M18 aspartyl aminopeptidase (Plasmodium falciparum 3D7). inhibition, % at 7.35 µM. hit rate 1.2% among 290,000;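 active = inhibition above the campaign mean inhibition over all tested compounds plus 3 SD, cut at about 28% in these data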;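 note: 0% = plate median of test compound wells and 100% = 2 mM ZnCl2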
ZTA counter = ZTA (EBV) inhibition in EBNA-1 counter-screen. P03206. ZTA-DNA binding, fluorescence polarization. inhibition, % at 11 µM. hit rate 0.15% among 320,000; in the data active = inhibition above about 33%
Target sequence (P03206 whole entry, looked up): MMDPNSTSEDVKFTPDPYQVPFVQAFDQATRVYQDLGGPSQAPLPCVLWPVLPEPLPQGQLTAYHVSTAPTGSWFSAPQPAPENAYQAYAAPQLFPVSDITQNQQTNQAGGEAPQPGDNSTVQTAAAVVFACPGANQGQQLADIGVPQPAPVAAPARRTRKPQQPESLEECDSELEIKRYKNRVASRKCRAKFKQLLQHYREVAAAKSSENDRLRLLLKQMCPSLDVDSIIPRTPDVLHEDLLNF
EBNA-1 inhibitor = EBNA-1 DNA-binding inhibitors, primary screen, biochemical, fluorescence polarization; inhibition, % at 14.8 µM; hit rate 0.34% among 300,000; AID 1950, 2009; in the data active = inhibition above about 28%
NS3 helicase inh = inhibitors of HCV NS3 helicase, primary screen, biochemical, Cy5 molecular beacon fluorescence; Hepatitis C virus NS3 helicase; NS3 helicase DNA unwinding; inhibition, % at 10.9 µM; hit rate 0.56% among 290,000; AID 1800, 2009;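 active = inhibition above the mean of all tested compounds plus 3 SD, set per campaign, cut at about 35% in these data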;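 note: 0% = DMSO wells and 100% = thioflavine S control wells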
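System: HCV NS3 helicase fragment; control set: DMSO and thioflavine S; technique: Cy5 fluorescence at 0 and 60 min, beacon hairpin quenching; reagent: beacon DNA duplex substrate plus ATP; replicates: singlicate; schedule: 1 h reaction at 25 °C, ATP-initiated; medium: MOPS buffer pH 6.5 with MgCl2, DTT, Tween20, BSA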
ALR H2O2 inh = inhibitors of human ALR sulfhydryl oxidase, primary screen, biochemical, H2O2 detection, HRP-luminol luminescence, single point; FAD-linked sulfhydryl oxidase ALR (Homo sapiens), P55789; purified ALR, DTT oxidation; inhibition, % (test concentration not listed); hit rate 3.8% among 290,000; AID 485317, 2010;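 active = mean replicate inhibition above about 79%, with every replicate also reaching it, limit read from the data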
Target sequence (P55789 whole entry, looked up): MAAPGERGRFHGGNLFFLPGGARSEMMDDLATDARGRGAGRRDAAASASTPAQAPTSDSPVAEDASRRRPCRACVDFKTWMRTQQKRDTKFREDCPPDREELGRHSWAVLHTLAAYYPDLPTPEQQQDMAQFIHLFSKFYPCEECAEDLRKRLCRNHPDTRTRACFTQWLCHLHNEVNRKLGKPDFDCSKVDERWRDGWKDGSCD
Numbers without * were called inactive; nt = no result given.

SMILES	HCV core dimer	M18AAP inhibitor	ZTA counter	EBNA-1 inhibitor	NS3 helicase inh	ALR H2O2 inh
COc1ccc(S(=O)(=O)NCCSCc2ccccc2C)cc1Br	-2	-4	-1	7	-10	98*
Cc1ccc(-c2csc(N3N=C(c4ccccc4)/C(=C\c4ccc(N(C)C)cc4)C3=O)n2)cc1	46*	0	-2	15	33	nt
Cc1cc[n+](-c2[nH]c(=O)sc2/C=N/NC([S-])=Nc2ccccc2)cc1C	7	32*	-8	2	-8	nt
COc1cc(NC(=O)CSc2ccccc2)c(C(=O)O)cc1OC	4	2	11	14	-2	-1
O=S(=O)(c1cccs1)N1CCN(c2ccc(O)cc2)CC1	-8	37*	6	11	1	nt
Cc1oc(=O)c(NC(=O)c2cccc(Cl)c2)cc1C(=O)c1ccccc1	5	-5	-10	6	9	97*
O=C(O)c1ccc(N=NN2CCCCCC2)cc1	-12	12	5	-15	2	-3
CC1CN(CCc2ccccc2)c2nc3c(c(=O)n(CC(N)=O)c(=O)n3C)n2C1 (stereo not given)	-18	7	-15	0	6	-1
COc1ccc(NC(=O)CN2C(=O)C(C)Oc3ccccc32)cc1OC (stereo not given)	-9	7	-16	6	4	-11
N#CC1=C(N)SC2(CCCCC2)SC1c1ccccc1 (stereo not given)	19	0	16	11	-1	94*
Cc1cccc(/C=N/n2c(-c3ccco3)n[nH]c2=S)c1	0	15	-5	11	-3	97*
CCC(=O)N1CCc2cc(S(=O)(=O)NCCC(=O)N3CCN(c4cccc(C)c4)C(C)C3)ccc21 (stereo not given)	1	-4	0	-8	9	98*
CCS(=O)(=O)C1=NN2C(=N)/C(=C\c3ccc(OC(=O)c4ccco4)c(Br)c3)C(=O)N=C2S1	6	0	-1	1	-9	34
Cc1cc(Cl)ccc1NC(=O)COC(=O)c1c(C)noc1C	nt	nt	-14	nt	nt	-2
COc1cc(OC)cc(C(=O)N2CCN=C2SCc2cccnc2)c1	-3	2	2	1	-2	100*
Cn1ccnc1SCC(=O)c1ccc2ccccc2c1	18	-1	11	-2	13	99*
Cc1cc(N/N=C/c2ccccc2O)c2ccccc2n1	-6	-3	9	4	-16	99*
O=[N+]([O-])c1cccc(CN2CCN(c3cccc4[nH]ccc34)CC2)c1	4	0	6	7	-3	99*
C/C(=N\NC(=O)c1cccc(N/N=C(\C)c2ccc([N+](=O)[O-])cc2)c1)c1ccc([N+](=O)[O-])cc1	-2	-4	-2	8	3	-4
CC12CCC(=O)N1C(C(=O)Nc1cc(S(=O)(=O)N3CCCCCC3)ccc1OCC(F)(F)F)CS2 (stereo not given)	14	-3	-10	-15	-1	3
O=C(COCC(=O)N/N=C/c1ccc(F)cc1)N/N=C/c1ccc(F)cc1	-7	-2	-9	-6	-5	-1
O=C(CNc1ccc2ccccc2c1)N/N=C/c1ccc(OC(=O)/C=C/c2ccco2)cc1	26	17	-5	3	12	-49
COc1ccc(-c2csc(N3CCN(S(=O)(=O)c4ccc5c(c4)NC(=O)CO5)CC3)n2)cc1	15	2	12	-4	-17	0
N#CCC(=O)Nc1ccc(C(=O)OCC(=O)Nc2ccccc2-c2ccccc2)cc1	29	6	8	2	2	98*
COc1ccc(C(=O)N(Cc2ccco2)Cc2cc3cc(C)ccc3[nH]c2=O)cc1OC	2	-1	-20	-1	6	-6
SMILES	HCV core dimer	M18AAP inhibitor	ZTA counter	EBNA-1 inhibitor	NS3 helicase inh	ALR H2O2 inh
NC(=O)c1cc[n+](CC2=C(C(=O)O)N3C(=O)[C@@H](NC(=O)C(c4ccccc4)S(=O)(=O)[O-])[C@H]3SC2)cc1 (stereo not given in full)	11	-7	35*	6	5	nt
CC(NC(=O)COC(=O)c1ccc(CO)cc1)C1CC2CCC1C2 (stereo not given)	nt	nt	-1	nt	nt	-21
O=C(O)c1ccc(N/N=C/c2ccc(-c3ccc(Br)cc3)o2)cc1	-16	7	7	7	-2	nt
O=C(CNC1CCCCCC1)Nc1ccc(N2CCCC2)cc1	-6	4	14	-2	-24	94*
CC12CCC(C(=O)N/N=C/c3ccc(O)cc3)(OC1=O)C2(C)C (stereo not given)	-2	-7	-11	-16	-23	99*
CC(C)c1nc(SCC(=O)c2ccc(F)cc2)c2ccccc2n1	8	1	-10	-3	-17	99*
CCc1ccc(-c2nc(CS(=O)CC(=O)NCCN3CCCCCC3)c(C)o2)cc1 (stereo not given)	-15	4	-27	-9	-26	100*
O=C(/C=C/c1ccc(Br)o1)OCc1nc2ccsc2c(=O)[nH]1	75*	nt	-4	2	nt	-15
O=C(/C=C/c1ccco1)NC(=S)Nc1cccc(-c2nc3ccccc3o2)c1	56*	3	15	13	31	-10
Cc1cccc(C)c1NC(=O)C1CCCN1C(=O)NCc1ccccc1 (stereo not given)	3	-6	4	-1	-11	-6
COc1ccccc1/C=C/C=N/NC(=O)c1cc(-c2ccco2)[nH]n1	44	8	-20	-6	26	98*
Clc1ccc2nc(CSCc3ccccc3)cn2c1	-2	1	7	2	4	-33
O=S(=O)(c1ccc(-c2csc(-c3cccnc3)n2)cc1)N1CCCC1	5	-4	4	-7	-9	97*
Cc1ccccc1Nc1nc(CSc2nnnn2-c2ccccc2)cs1	25	6	-4	4	12	98*
CC1CC(C)CN(C(=O)CCNS(=O)(=O)c2cccs2)C1 (stereo not given)	-15	-6	-10	-5	0	-4
Cc1ccc2nc3c(c(Nc4ccccc4)c2c1)CCC3	2	-3	-6	-11	-16	97*
CCCCn1[nH]c(-c2ccccc2)cc1=O	-5	30*	23	-5	10	8
Cc1[nH]c(=O)[nH]c(=O)c1S(=O)(=O)Nc1ccc(F)cc1Cl	nt	0	nt	nt	6	-1
O=C(Nc1nc2ccc(S(=O)(=O)N3CCCCC3)cc2s1)c1ccncc1	13	0	-8	5	-45	98*
Cc1ccc(NC(=O)C2CCN(S(=O)(=O)c3cccc4cccnc34)CC2)nc1	6	-8	5	9	3	95*
Cc1csc(Nc2nc(N)c(C(=O)Nc3cc(Cl)ccc3F)o2)n1	-1	-3	-5	8	-10	2
CC(=O)Nc1cccc(-c2nc3ccccc3[nH]2)c1	-8	-3	-6	3	-11	43
COc1ccc(S(=O)(=O)Cc2ccc(C(=O)N3CCN(c4ccccc4F)CC3)o2)cc1	1	-3	-5	9	-6	13
O=C(COc1ccc(Cl)cc1)NCCNc1ccc([N+](=O)[O-])cc1	0	-6	3	3	4	-4
